Compound activity as filed in PubChem BioAssay.
TRPC4 act = activators of mouse TRPC4 channel, primary screen, Fluo4 calcium, HEK293 TRPC4beta/mu-opioid cells; 0.49% of 310,000 active; Short transient receptor potential channel 4 (Mus musculus), Q9QUQ5; Fluo4 calcium fluorescence; hits give high values; B-score at 10 µM;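 active means B-score above 5 SD of library B-scores, and initial fluorescence ratio not above library mean plus 5 SD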;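 further: positive B-score marks a calcium rise read as TRPC4 activation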
Target sequence (Q9QUQ5 whole entry, looked up): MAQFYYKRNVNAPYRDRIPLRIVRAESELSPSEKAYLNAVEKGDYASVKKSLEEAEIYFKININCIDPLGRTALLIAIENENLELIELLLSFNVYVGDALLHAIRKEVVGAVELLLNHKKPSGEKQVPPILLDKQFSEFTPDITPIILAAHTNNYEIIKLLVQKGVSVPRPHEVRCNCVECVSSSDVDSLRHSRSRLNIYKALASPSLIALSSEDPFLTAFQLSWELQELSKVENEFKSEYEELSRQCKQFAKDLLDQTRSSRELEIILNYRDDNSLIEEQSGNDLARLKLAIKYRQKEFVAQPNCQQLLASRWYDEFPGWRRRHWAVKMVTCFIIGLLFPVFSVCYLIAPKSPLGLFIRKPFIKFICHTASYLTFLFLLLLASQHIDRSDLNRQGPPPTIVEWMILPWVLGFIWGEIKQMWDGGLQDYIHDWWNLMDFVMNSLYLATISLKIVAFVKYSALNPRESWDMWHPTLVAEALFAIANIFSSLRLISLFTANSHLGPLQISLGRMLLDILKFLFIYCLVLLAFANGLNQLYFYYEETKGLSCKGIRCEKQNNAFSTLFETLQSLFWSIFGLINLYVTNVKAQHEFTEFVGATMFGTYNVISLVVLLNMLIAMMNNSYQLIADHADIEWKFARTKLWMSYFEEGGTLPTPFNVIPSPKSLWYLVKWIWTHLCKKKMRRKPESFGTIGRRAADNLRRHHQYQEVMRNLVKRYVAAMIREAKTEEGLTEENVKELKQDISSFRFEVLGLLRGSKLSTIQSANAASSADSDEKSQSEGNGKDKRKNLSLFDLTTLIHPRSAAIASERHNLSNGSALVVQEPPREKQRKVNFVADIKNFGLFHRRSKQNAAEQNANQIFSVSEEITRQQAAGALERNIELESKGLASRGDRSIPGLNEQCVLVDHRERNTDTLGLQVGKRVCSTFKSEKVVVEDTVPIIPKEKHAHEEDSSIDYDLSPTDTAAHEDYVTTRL
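Assay system: HEK293 stable line with TRPC4beta plus mu-opioid receptor; schedule: 45 min room-temperature Fluo4 loading, 110 s read; technique: kinetic Fluo4 calcium fluorescence; evaluation: integrated baseline-normalised fluorescence ratio, converted to per-well B score; controls: buffer (low) and maximal DAMGO (high)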
TRPC6 inhibitor = mouse TRPC6 channel inhibitors, primary screen, cell-based, HEK293, membrane potential dye. AID 2553, 2010. B-score at 10 µM. 1.1% of 310,000 active. ACh-evoked depolarization; hits give low values. Short transient receptor potential channel 6 (Mus musculus), Q61143;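 active means B-score under library mean minus 3 SD, initial fluorescence not abnormally high, positive integrated signal ratio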;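 further: B-score derived from integrated fluorescence ratio over the kinetic read; more negative B-score means stronger inhibition of depolarization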
TRPC6 act = mouse TRPC6 channel activators, primary screen, cell-based, HEK293, membrane potential dye; AID 2550, 2010; HEK293-TRPC6 membrane potential dye fluorescence; hits give high values; B-score at 10 µM; Short transient receptor potential channel 6 (Mus musculus), Q61143; 0.13% of 310,000 active;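 active means B-score of the integrated fluorescence ratio above library mean plus 3 SD, and starting fluorescence ratio within library mean plus 5 SD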;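 further: higher score means more depolarization so channel activation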
TRPC4 inh = inhibitors of mouse TRPC4 channel, primary screen, Fluo4 calcium, HEK293 TRPC4beta/mu-opioid cells. B-score at 10 µM. DAMGO-evoked Fluo4 calcium flux; hits give low values. 0.39% of 300,000 active. Short transient receptor potential channel 4 (Mus musculus), Q9QUQ5;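 active means B-score over 3 SD under the library average, no early fluorescence shift, positive overall ratio signal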
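Signal: kinetic Fluo4 fluorescence imaging of calcium influx. Material: stable TRPC4beta/mu-opioid receptor HEK293 cells. Probe or stimulus: DAMGO in two steps, submaximal then maximal.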
TRPC4 PAM = positive allosteric modulators of TRPC4, primary screen, cell-based, mouse TRPC4beta, HEK293 mu-opioid, Fluo-4 calcium. Short transient receptor potential channel 4 (Mus musculus), Q9QUQ5. DAMGO EC20, Fluo-4 Ca2+ flux; hits give high values. B-score at 10 µM. 0.42% of 310,000 active. AID 2227, 2009;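 active means B-score of calcium response area above 5 SD of library B-scores, with initial fluorescence ratio within 5 SD of library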
A number is an active result. Compounds with a hit are over-represented: about 2.3% of the library has one in this group of screens.

How did COc1ccccc1N1C(=NC(=O)CCC2CCCC2)SC2CS(=O)(=O)CC21 (stereo not drawn) do in these assays?
TRPC4 act: inactive; TRPC6 inhibitor: inactive; TRPC6 act: inactive; TRPC4 inh: inactive; TRPC4 PAM: inactive

How did CC(C)(C)c1ccc(-c2nnc3sc(-c4ccccn4)nn23)cc1 do in these assays?
TRPC4 act: inactive; TRPC6 inhibitor: inactive; TRPC6 act: inactive; TRPC4 inh: inactive; TRPC4 PAM: 85

Results for CCOC(=O)C1CCN(CC(O)COc2ccc(C(C)(C)C)cc2)CC1 (stereo not drawn) ?
TRPC4 act: inactive; TRPC6 inhibitor: inactive; TRPC6 act: inactive; TRPC4 inh: -6; TRPC4 PAM: inactive

Results for Cc1cc(OCc2cc(C(=O)NCCN3CCCCC3CO)no2)cc(C)c1Cl (stereo not drawn) ?
TRPC4 act: inactive; TRPC6 inhibitor: inactive; TRPC6 act: inactive; TRPC4 inh: -7; TRPC4 PAM: inactive

How did Cc1ccc(C)c(NC2CCCCC2NS(=O)(=O)c2ccccc2)c1 (stereo not drawn) do in these assays?
TRPC4 act: inactive; TRPC6 inhibitor: inactive; TRPC6 act: inactive; TRPC4 inh: inactive; TRPC4 PAM: inactive

What do the screens show for `CCN1CCN(c2ccc(S(=O)(=O)N3CCCCC3)cc2NC(=O)Cc2ccc(OC)cc2)CC1`?
TRPC4 act: 63; TRPC6 inhibitor: inactive; TRPC6 act: inactive; TRPC4 inh: inactive; TRPC4 PAM: inactive

How did COc1ccccc1N1CC(C)(C)C(=O)N(C(=O)c2c(F)cccc2Cl)C1=S do in these assays?
TRPC4 act: inactive; TRPC6 inhibitor: inactive; TRPC6 act: inactive; TRPC4 inh: inactive; TRPC4 PAM: inactive

How did CCOc1ccc(CCNC(=O)COC(=O)c2nn(C)c(=O)c3ccccc23)cc1OCC do in these assays?
TRPC4 act: inactive; TRPC6 inhibitor: inactive; TRPC6 act: inactive; TRPC4 inh: inactive; TRPC4 PAM: inactive

How did CN(C)C(CNC(=O)CCc1nc2ccccc2s1)c1ccccc1 (stereo not drawn) do in these assays?
TRPC4 act: inactive; TRPC6 inhibitor: inactive; TRPC6 act: inactive; TRPC4 inh: -7; TRPC4 PAM: inactive

What do the screens show for `Cc1cc(C)c(C#N)c(Nc2ccc3c(c2)OCCO3)n1`?
TRPC4 act: inactive; TRPC6 inhibitor: inactive; TRPC6 act: inactive; TRPC4 inh: inactive; TRPC4 PAM: inactive

How did O=C(CSc1nnc(-c2ccc(Cl)cc2Cl)n1C1CCCCC1)N1CCCC1 do in these assays?
TRPC4 act: inactive; TRPC6 inhibitor: inactive; TRPC6 act: inactive; TRPC4 inh: -6; TRPC4 PAM: inactive

Results for CCN1CCN(c2c(Cl)cccc2NC(=O)c2ccc([N+](=O)[O-])o2)CC1 ?
TRPC4 act: inactive; TRPC6 inhibitor: -8.69; TRPC6 act: inactive; TRPC4 inh: inactive; TRPC4 PAM: inactive

Results for C=CCn1c[n+](CC(=O)c2ccc(Br)s2)c2ccccc21 ?
TRPC4 act: inactive; TRPC6 inhibitor: inactive; TRPC6 act: inactive; TRPC4 inh: inactive; TRPC4 PAM: inactive

Results for O=C(CCNS(=O)(=O)c1ccc2[nH]c(=O)oc2c1)Nc1ccccc1 ?
TRPC4 act: inactive; TRPC6 inhibitor: inactive; TRPC6 act: inactive; TRPC4 inh: inactive; TRPC4 PAM: inactive

What do the screens show for `CN(C)CCNC(=O)c1cc2sc3ccccc3c2s1`?
TRPC4 act: inactive; TRPC6 inhibitor: inactive; TRPC6 act: inactive; TRPC4 inh: inactive; TRPC4 PAM: 10

How did Clc1ccccc1CN1CCN(/N=C/C=C/c2ccco2)CC1 do in these assays?
TRPC4 act: inactive; TRPC6 inhibitor: inactive; TRPC6 act: inactive; TRPC4 inh: inactive; TRPC4 PAM: inactive

Results for Cc1c(Cl)cccc1NC(=S)NCc1cccn1C ?
TRPC4 act: inactive; TRPC6 inhibitor: inactive; TRPC6 act: inactive; TRPC4 inh: -6; TRPC4 PAM: inactive

Results for O=C(CC12CC3CC(CC(C3)C1)C2)NC(Cc1ccccc1)C(=O)O (stereo not drawn) ?
TRPC4 act: inactive; TRPC6 inhibitor: inactive; TRPC6 act: inactive; TRPC4 inh: inactive; TRPC4 PAM: inactive

How did CN1CCN(C2Cc3ccc(F)cc3Sc3cc(F)c(Cl)cc32)CC1 (stereo not drawn) do in these assays?
TRPC4 act: inactive; TRPC6 inhibitor: inactive; TRPC6 act: inactive; TRPC4 inh: inactive; TRPC4 PAM: inactive

What do the screens show for `CCc1cc2c(CN3CCN(CCO)CC3)cc(=O)oc2cc1O`?
TRPC4 act: inactive; TRPC6 inhibitor: inactive; TRPC6 act: inactive; TRPC4 inh: inactive; TRPC4 PAM: inactive

How did CN(C)S(=O)(=O)c1ccc(C(=O)NCCc2ccco2)cc1 do in these assays?
TRPC4 act: inactive; TRPC6 inhibitor: inactive; TRPC6 act: inactive; TRPC4 inh: inactive; TRPC4 PAM: inactive

How did CN(C)CCCOc1cccc(Oc2ccccc2)c1 do in these assays?
TRPC4 act: inactive; TRPC6 inhibitor: inactive; TRPC6 act: inactive; TRPC4 inh: inactive; TRPC4 PAM: 12

What do the screens show for `Cc1cccn2c(=O)c(C=O)c(N3CCCCC3)nc12`?
TRPC4 act: inactive; TRPC6 inhibitor: inactive; TRPC6 act: inactive; TRPC4 inh: inactive; TRPC4 PAM: inactive

How did CCCCCCCc1c(O)nc(SCCN(C)C)[nH]c1=O do in these assays?
TRPC4 act: 81; TRPC6 inhibitor: inactive; TRPC6 act: inactive; TRPC4 inh: inactive; TRPC4 PAM: 10

What do the screens show for `CC(NCCCOc1cccc2ccccc12)c1ccccc1` (stereo not drawn)?
TRPC4 act: 69; TRPC6 inhibitor: inactive; TRPC6 act: inactive; TRPC4 inh: inactive; TRPC4 PAM: inactive

What do the screens show for `Cc1ccc(C)c(CN2CCC(CNC(=O)CCc3nnc4ccc(N5CCCCC5)nn34)CC2)c1`?
TRPC4 act: 126; TRPC6 inhibitor: inactive; TRPC6 act: inactive; TRPC4 inh: inactive; TRPC4 PAM: inactive

Results for COc1ccc(C(=O)NC(=S)NNC(=O)c2ccc(C)cc2)cc1 ?
TRPC4 act: 189; TRPC6 inhibitor: inactive; TRPC6 act: inactive; TRPC4 inh: inactive; TRPC4 PAM: inactive

How did CCCCn1cnc2c(c(-c3ccccc3)c(-c3ccccc3)n2Cc2ccco2)c1=N do in these assays?
TRPC4 act: inactive; TRPC6 inhibitor: -7.52; TRPC6 act: inactive; TRPC4 inh: inactive; TRPC4 PAM: inactive

Results for Cc1nc(-c2cccc(C(F)(F)F)c2)sc1C(=O)O ?
TRPC4 act: inactive; TRPC6 inhibitor: inactive; TRPC6 act: inactive; TRPC4 inh: -6; TRPC4 PAM: inactive

How did O=C(CSc1ccc(Cl)cc1)NNC(=O)c1cccnc1 do in these assays?
TRPC4 act: inactive; TRPC6 inhibitor: inactive; TRPC6 act: inactive; TRPC4 inh: inactive; TRPC4 PAM: inactive

What do the screens show for `CCc1ccc(OCC(=O)NC2CCCCC2)c(Br)c1`?
TRPC4 act: inactive; TRPC6 inhibitor: inactive; TRPC6 act: inactive; TRPC4 inh: inactive; TRPC4 PAM: 55

How did CCN(CC)CCN(C(=O)C1=COCCO1)c1nc2ccc(C)cc2s1 do in these assays?
TRPC4 act: inactive; TRPC6 inhibitor: inactive; TRPC6 act: inactive; TRPC4 inh: inactive; TRPC4 PAM: inactive
